Measurements published in ChEMBL document CHEMBL1629684, “Effects of ravuconazole treatment on parasite load and immune response in dogs experimentally infected with Trypanosoma cruzi” (Antimicrob Agents Chemother, 2010).
The source made the active and inactive calls.

Tests used:
Canis familiaris [1] = assay: Immunostimulatory activity in mongrel dog infected with Trypanosoma cruzi Berenice-78 assessed as production of antibody IgG2 at 7 mg/kg, po BID for 90 days measured after 6 months by ELISA; type: functional, organism-based; parameters: dose 7 mg/kg; conditions: Canis lupus familiaris, in the assay text read “for 60 days” for “for 90 days”
In short: (§1)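 Serum was taken before inoculation and then monthly until 6 months posttreatment, and stored at −80°C. ELISA plates were coated with alkaline extract of Y-strain parasites grown to exponential phase in LIT medium. Bound total IgG or IgG2 was detected with peroxidase-labeled anti-dog conjugates and read at 490 nm. Cutoff was the mean absorbance of 10 uninfected dogs plus 2 SD.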

Canis familiaris [2] = assay: Toxicity in mongrel dog infected with Trypanosoma cruzi Berenice-78 assessed as weight loss at 12 mg/kg, po BID for 90 days started 12 to 22 days postinfection measured after 6 months; type: organism-based, Canis lupus familiaris; parameters: dose 12 mg/kg, route oral; conditions: in vivo, 4383 h
In short: (§2)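 Body weight gain, in kg, was recorded for infected dogs 1 day and 6 months after the end of oral b.i.d. treatment. Treated animals were compared with infected untreated and noninfected control groups.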

Canis familiaris [3] = assay: Immunostimulatory activity in mongrel dog infected with Trypanosoma cruzi Y assessed as production of antibody IgG at 7 mg/kg, po BID for 90 days measured after 6 months by ELISA; type: functional, organism-based; parameters: dose 7 mg/kg; conditions: Canis lupus familiaris, in the assay text read “for 60 days” for “for 90 days”; in short: as §1
Trypanosoma cruzi [4] = assay: Antitrypanosomal activity against Trypanosoma cruzi Y infected in mongrel dog assessed as reduction in IL10 production in right atrium at 7 mg/kg, po BID after 180 days by semiquantitative RT-PCR; conditions: Cardiac atrium
Canis familiaris [5] = assay: Immunostimulatory activity in mongrel dog infected with Trypanosoma cruzi Y assessed as production of antibody IgG2 at 7 mg/kg, po BID for 90 days measured after 6 months by ELISA; type: functional, organism-based; parameters: dose 7 mg/kg; conditions: Canis lupus familiaris, in the assay text read “for 60 days” for “for 90 days”; in short: as §1
Trypanosoma cruzi [6] = assay: Antimicrobial activity against Trypanosoma cruzi Y infected in mongrel dog assessed as suppression of microbial proliferation at 7 mg/kg, po BID started 12 to 22 days postinfection measured after 1 day; type: functional, organism-based; parameters: dose 7 mg/kg
In short: (§3)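 Mongrel dogs, 4 months old, dewormed and vaccinated, were inoculated with 2.0 × 10^3 bloodstream trypomastigotes/kg. Oral b.i.d. (q12h) dosing began 12 to 22 days postinfection, once parasitemia appeared. Dosing ran 90 days at 12 mg/kg and 60 days at 7 mg/kg, with 5 dogs per group. Parasitemia was read by fresh-blood examination of marginal ear vein blood from day 10 of infection until parasites were undetectable.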

Canis familiaris [7] = assay: Immunostimulatory activity in mongrel dog infected with Trypanosoma cruzi Berenice-78 assessed as production of antibody IgG at 12 mg/kg, po BID for 90 days measured after 6 months by ELISA; type: functional, organism-based; parameters: dose 12 mg/kg; conditions: Canis lupus familiaris; in short: as §1
Trypanosoma cruzi [8] = assay: Antimicrobial activity against Trypanosoma cruzi Y infected in mongrel dog assessed as suppression of microbial proliferation at 12 mg/kg, po BID started 12 to 22 days postinfection measured after 1 day; type: functional, organism-based; parameters: dose 12 mg/kg; in short: as §3
Canis familiaris [9] = assay: Immunostimulatory activity in mongrel dog infected with Trypanosoma cruzi Berenice-78 assessed as production of antibody IgG at 7 mg/kg, po BID for 90 days measured after 6 months by ELISA; type: functional, organism-based; parameters: dose 7 mg/kg; conditions: Canis lupus familiaris; in short: as §1
Canis familiaris [10] = assay: Toxicity in mongrel dog infected with Trypanosoma cruzi Berenice-78 assessed as weight loss at 7 mg/kg, po BID for 90 days started 12 to 22 days postinfection measured after 1 day; type: organism-based, Canis lupus familiaris; parameters: dose 7 mg/kg, route oral; conditions: in vivo, 24 h; in short: as §2
Trypanosoma cruzi [11] = assay: Antimicrobial activity against Trypanosoma cruzi Berenice-78 infected in mongrel dog assessed as survival of dog at 7 mg/kg, po BID started 12 to 22 days postinfection measured after 1 day; type: functional
In short: (§4)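 Four-month-old mongrel dogs (five per group) received 2.0 × 10^3 Y or Berenice-78 bloodstream trypomastigotes/kg. Oral dosing began 12–22 days postinfection, when parasitemia was detected by fresh blood examination: 12 mg/kg q12h for 90 days, or 7 mg/kg q12h for 60 days. Ear-vein blood was checked from day 10. Mortality was expressed as the cumulative percentage of dead animals.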

Canis familiaris [12] = assay: Immunostimulatory activity in mongrel dog infected with Trypanosoma cruzi Y assessed as production of antibody IgG2 at 12 mg/kg, po BID for 90 days measured after 6 months by ELISA; type: functional, organism-based; parameters: dose 12 mg/kg; conditions: Canis lupus familiaris; in short: as §1
Canis familiaris [13] = assay: Immunostimulatory activity in mongrel dog infected with Trypanosoma cruzi Berenice-78 assessed as production of antibody IgG2 at 12 mg/kg, po BID for 90 days measured up to 30 days by ELISA; type: functional, organism-based; parameters: dose 12 mg/kg; conditions: Canis lupus familiaris; in short: as §1
Trypanosoma cruzi [14] = assay: Antimicrobial activity against Trypanosoma cruzi Y infected in mongrel dog assessed as survival of dog at 12 mg/kg, po BID started 12 to 22 days postinfection measured after 1 day; type: functional; in short: as §4
Trypanosoma cruzi [15] = assay: Antitrypanosomal activity against Trypanosoma cruzi Y infected in mongrel dog assessed as reduction in INFgamma production in right atrium at 7 mg/kg, po BID after 180 days by semiquantitative RT-PCR; type: functional, organism-based; parameters: dose 7 mg/kg; conditions: Cardiac atrium
In short: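 Dogs were euthanized 6 months after the end of treatment. RNA was extracted from the right atrium with acid guanidinium thiocyanate-phenol-chloroform. One microgram was DNase treated and reverse transcribed with oligo(dT) for 1 h at 42°C. IFN-γ or IL-10 cDNA was amplified with 1.5 mM MgCl2: 94°C 5 min, n cycles of 94/57/72°C, final extension 72°C 6 min. Expression was scored semiquantitatively against infected untreated and noninfected dogs.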

Canis familiaris [16] = assay: Immunostimulatory activity in mongrel dog infected with Trypanosoma cruzi Y assessed as production of antibody IgG at 12 mg/kg, po BID for 90 days measured after 6 months by ELISA; type: functional, organism-based; parameters: dose 12 mg/kg; conditions: Canis lupus familiaris; in short: as §1
Canis familiaris [17] = assay: Immunostimulatory activity in mongrel dog infected with Trypanosoma cruzi Berenice-78 assessed as production of antibody IgG at 12 mg/kg, po BID for 90 days measured up to 30 days by ELISA; type: functional, organism-based; parameters: dose 12 mg/kg; conditions: Canis lupus familiaris; in short: as §1
Canis familiaris [18] = assay: Toxicity in mongrel dog infected with Trypanosoma cruzi Berenice-78 assessed as weight loss at 12 mg/kg, po BID for 90 days started 12 to 22 days postinfection measured after 1 day; type: organism-based, Canis lupus familiaris; parameters: dose 12 mg/kg, route oral; conditions: in vivo, 24 h; in short: as §2
Trypanosoma cruzi [19] = assay: Antimicrobial activity against Trypanosoma cruzi Y infected in mongrel dog assessed as survival of dog at 7 mg/kg, po BID started 12 to 22 days postinfection measured after 1 day; type: functional; in short: as §4
Canis familiaris [20] = assay: Immunostimulatory activity in mongrel dog infected with Trypanosoma cruzi Berenice-78 assessed as production of antibody IgG at 7 mg/kg, po BID for 90 days measured up to 30 days by ELISA; type: functional, organism-based; parameters: dose 7 mg/kg; conditions: Canis lupus familiaris; in short: as §1
Canis familiaris [21] = assay: Toxicity in mongrel dog infected with Trypanosoma cruzi Berenice-78 assessed as weight loss at 7 mg/kg, po BID for 90 days started 12 to 22 days postinfection measured after 6 months; type: organism-based, Canis lupus familiaris; parameters: dose 7 mg/kg, route oral; conditions: in vivo, 4383 h; in short: as §2
Trypanosoma cruzi [22] = assay: Antimicrobial activity against Trypanosoma cruzi Berenice-78 infected in mongrel dog assessed as suppression of microbial proliferation at 7 mg/kg, po BID started 12 to 22 days postinfection measured after 1 day; type: functional, organism-based; parameters: dose 7 mg/kg; in short: as §3
Canis familiaris [23] = assay: Immunostimulatory activity in mongrel dog infected with Trypanosoma cruzi Berenice-78 assessed as production of antibody IgG2 at 12 mg/kg, po BID for 90 days measured after 6 months by ELISA; type: functional, organism-based; parameters: dose 12 mg/kg; conditions: Canis lupus familiaris; in short: as §1
Canis familiaris [24] = assay: Toxicity in mongrel dog infected with Trypanosoma cruzi Y assessed as weight loss at 7 mg/kg, po BID for 90 days started 12 to 22 days postinfection measured after 6 months; type: organism-based, Canis lupus familiaris; parameters: dose 7 mg/kg, route oral; conditions: in vivo, 4383 h; in short: as §2
Trypanosoma cruzi [25] = assay: Antimicrobial activity against Trypanosoma cruzi Berenice-78 infected in mongrel dog assessed as suppression of microbial proliferation at 12 mg/kg, po BID started 12 to 22 days postinfection measured after 1 day; type: functional, organism-based; parameters: dose 12 mg/kg; in short: as §3
Trypanosoma cruzi [26] = assay: Antimicrobial activity against Trypanosoma cruzi Y infected in mongrel dog assessed as parasite level in blood of dog at 7 mg/kg, po BID started 12 to 22 days postinfection measured after 30 days by PCR analysis; type: functional
In short: (§5)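 Blood PCR for T. cruzi on treated dogs (n = 5 per group) at 1 and 6 months posttreatment. Each reaction took 2 μl blood DNA template in Tris-HCl pH 9.0, 75 mM KCl, 3.5 mM MgCl2 and 0.2 mM dNTPs. Cycling was 95°C 5 min, then 2 cycles annealing at 30°C, 33 cycles at 40°C, and 72°C 5 min. Products were run on 6% polyacrylamide and silver stained. Reported as rate of positive animals.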

Trypanosoma cruzi [27] = assay: Antimicrobial activity against Trypanosoma cruzi Berenice-78 infected in mongrel dog assessed as parasite level in blood of dog at 7 mg/kg, po BID started 12 to 22 days postinfection measured after 30 days by PCR analysis; type: functional; in short: as §5
Trypanosoma cruzi [28] = assay: Antitrypanosomal activity against Trypanosoma cruzi Y infected in mongrel dog assessed as reduction in INFgamma production in right atrium at 7 mg/kg, po BID after 180 days by semiquantitative RT-PCR; conditions: Cardiac atrium
Trypanosoma cruzi [29] = assay: Antimicrobial activity against Trypanosoma cruzi Berenice-78 infected in mongrel dog assessed as survival of dog at 12 mg/kg, po BID started 12 to 22 days postinfection measured after 1 day; type: functional; in short: as §4
Canis familiaris [30] = assay: Toxicity in mongrel dog infected with Trypanosoma cruzi Y assessed as weight loss at 12 mg/kg, po BID for 90 days started 12 to 22 days postinfection measured after 6 months; type: organism-based, Canis lupus familiaris; parameters: dose 12 mg/kg, route oral; conditions: in vivo, 4383 h; in short: as §2
Canis familiaris [31] = assay: Immunostimulatory activity in mongrel dog infected with Trypanosoma cruzi Berenice-78 assessed as production of antibody IgG2 at 7 mg/kg, po BID for 90 days measured up to 30 days by ELISA; type: functional, organism-based; parameters: dose 7 mg/kg; conditions: Canis lupus familiaris; in short: as §1

## O=C(Cn1ccnc1[N+](=O)[O-])NCc1ccccc1 [BENZNIDAZOLE]
Canis familiaris [1]
  Activity: Active
Canis familiaris [2]
  Activity: Non-toxic
Canis familiaris [3]
  Activity: Active
Trypanosoma cruzi [4]
  Activity: Active
Canis familiaris [5]
  Activity: Active
Trypanosoma cruzi [6]
  Activity: Non-toxic
Canis familiaris [7]
  Activity: Active
Trypanosoma cruzi [8]
  Activity: Non-toxic
Canis familiaris [9]
  Activity: Active
Canis familiaris [10]
  Activity: Toxic
Trypanosoma cruzi [11]
  Activity: 100%
Canis familiaris [12]
  Activity: Active
Canis familiaris [13]
  Activity: Active
Trypanosoma cruzi [14]
  Activity: 100%
Trypanosoma cruzi [15]
  Activity: Active
Canis familiaris [16]
  Activity: Active
Canis familiaris [17]
  Activity: Active
Canis familiaris [18]
  Activity: Toxic
Trypanosoma cruzi [19]
  Activity: 100%
Canis familiaris [20]
  Activity: Active
Canis familiaris [21]
  Activity: Non-toxic
Trypanosoma cruzi [22]
  Activity: Non-toxic
Canis familiaris [23]
  Activity: Active
Canis familiaris [24]
  Activity: Non-toxic
Trypanosoma cruzi [25]
  Activity: Non-toxic
Trypanosoma cruzi [26]
  Activity: 0%
Trypanosoma cruzi [27]
  Activity: 0%
Trypanosoma cruzi [28]
  Activity: Active
Trypanosoma cruzi [29]
  Activity: 100%
Canis familiaris [30]
  Activity: Non-toxic
Canis familiaris [31]
  Activity: Active
